Screens from PubChem.
Shown are actives, neighbours in structure and some others; about 3.7% of the full set was active somewhere.
KCNQ1 inh = inhibitors of human KCNQ1 channel, primary screen, cell-based, thallium flux, high-throughput. Potassium voltage-gated channel subfamily KQT member 1 (Homo sapiens), P51787. AID 2642, 2010. B-score at 10 µM. CHO-K1 KCNQ1, FluxOR thallium flux fluorescence; stronger effect = higher value. actives 1.3% (n = 310,000);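 active means compounds whose thallium flux B-score, printed positive for inhibition, exceeds three library SD while starting fluorescence stays within three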;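 further: channel opened by potassium depolarization with thallium stimulus after 20 min compound exposure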
Target sequence (P51787 whole entry, looked up): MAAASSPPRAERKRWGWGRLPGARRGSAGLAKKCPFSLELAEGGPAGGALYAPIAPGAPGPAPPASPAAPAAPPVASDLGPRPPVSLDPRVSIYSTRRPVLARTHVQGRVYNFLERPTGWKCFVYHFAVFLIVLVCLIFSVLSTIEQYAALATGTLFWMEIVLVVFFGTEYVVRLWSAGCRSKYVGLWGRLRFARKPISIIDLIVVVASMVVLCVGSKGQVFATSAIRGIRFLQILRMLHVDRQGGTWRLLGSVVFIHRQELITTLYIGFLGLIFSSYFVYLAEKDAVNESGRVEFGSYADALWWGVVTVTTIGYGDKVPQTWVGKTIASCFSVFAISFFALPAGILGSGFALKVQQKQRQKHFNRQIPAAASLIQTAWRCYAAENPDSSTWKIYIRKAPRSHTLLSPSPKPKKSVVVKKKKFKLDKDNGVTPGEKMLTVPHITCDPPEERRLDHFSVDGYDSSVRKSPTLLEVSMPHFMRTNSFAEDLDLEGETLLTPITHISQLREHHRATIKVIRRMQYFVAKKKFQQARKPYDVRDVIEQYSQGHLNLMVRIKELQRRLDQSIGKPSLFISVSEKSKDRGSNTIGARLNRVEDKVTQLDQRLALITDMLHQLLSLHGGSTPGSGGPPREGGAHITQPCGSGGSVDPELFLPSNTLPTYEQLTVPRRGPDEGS
KCNK3 inh = human KCNK3 channel inhibitors, primary screen, CHO cells, FluxOR thallium flux, B-score. FluxOR fluorescence; stronger effect = lower value. B-score at 10 µM. actives 0.84% (n = 340,000);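 active means B-score under library mean minus 4 SD, starting fluorescence ratio at most library mean plus 5 SD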;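 further: more negative B-score means stronger inhibition of thallium flux through KCNK3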
KCNQ1 act = potentiators or activators of KCNQ1 channel, primary screen, cell-based, thallium flux, high-throughput | Potassium voltage-gated channel subfamily KQT member 1 (Homo sapiens), P51787 | CHO-K1 KCNQ1, thallium flux FluxOR fluorescence; stronger effect = higher value | B-score at 10 µM | actives 0.35% (n = 310,000);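 active means fluorescence ratio B-score, a plate-corrected score, at least three library SD, with initial intensity B-score within 5 SD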
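Assay system: CHO-K1 cells stably expressing KCNQ1; Medium: assay buffer with matched DMSO; Also added: K+/Tl+ depolarizing stimulus; Dosing: single dose; Timing: dye 90 min, compound 20 min, room temperature; Measured by: kinetic FluxOR thallium fluorescence, 10-s 1-Hz baseline, 110-s post-stimulus read; Read-out: peak-minus-minimum fluorescence over initial fluorescence, negative-control normalized, B-scored.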
hERG protect = hERG rescue from dofetilide block, primary screen, cell-based, CHO-hERG, FluxOR thallium flux, dofetilide IC70; Voltage-gated inwardly rectifying potassium channel KCNH2 (Homo sapiens), Q12809; dofetilide IC70 present; activation (rescue from dofetilide block), less the hit threshold, % at 10 µM; actives 0.51% (n = 310,000); AID 1511, 2009;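 active means activation above the mean of controls blocked by dofetilide plus 5 SD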;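 further: thallium influx through hERG after potassium depolarization seen as dye fluorescence rise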
KCNK9 block = KCNK9 potassium channel inhibitors, primary screen, HEK293 cells, thallium flux; Potassium channel subfamily K member 9 (Homo sapiens), Q9NPC2; FluxOR thallium flux fluorescence; stronger effect = lower value; B-score at 10 µM; actives 1.2% (n = 310,000); AID 488922, 2010;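 active means ratio B-score over 3 SD below the library mean, with starting fluorescence within 5 SD of its mean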;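 further: negative B-score means less thallium flux so channel inhibition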
Kir21 inh = inhibitors of mouse Kir2.1 inward-rectifier potassium channel; Inward rectifier potassium channel 2 (Mus musculus), P35561; HEK293-Kir2.1, FluxOR thallium flux fluorescence; stronger effect = lower value; B-score at 10 µM; actives 0.85% (n = 310,000); AID 1672, 2009;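 active means fluorescence ratio B-score at or below minus 3 SD of library scores, with starting-brightness B-score within 2 SD, cut at about -4.2 in these data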;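 further: channel flux triggered by added potassium and thallium sulfate stimulus; B-score of peak minus minimum fluorescence over baseline after thallium stimulus; more negative B-score means stronger Kir2.1 block with less thallium influx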
KCNK9 inh conf = KCNK9 potassium channel inhibitors, confirmation, HEK293 cells, thallium flux, duplicate; shares compounds with KCNK9 block; FluxOR thallium flux fluorescence; inhibition, % at 10 µM; actives 43% (n = 4,900);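 active means thallium signal inhibited by more than 5 SD of the compound-free buffer control wells, on both duplicate plates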;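 further: 0% = assay buffer control wells without compound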
Kir21 sel = mouse Kir2.1 channel inhibition, confirmation, selectivity assay for KCNK9 modulator project, cell-based, HEK293, thallium flux; shares compounds with KCNK9 block; Kir2.1 cells, FluxOR thallium flux fluorescence; inhibition, % at 10 µM; actives 4% (n = 4,900); AID 492993, 2010;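 active means thallium signal drop more than 5 SD beyond the mean of the no-compound control wells, seen in both duplicate plates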;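 further: signal is fluorescence rise after thallium addition divided by baseline fluorescence; plate controls were assay buffer only for no effect and full block by chlorpromazine control for full effect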
KCNK9 uninduced = thallium flux in non-induced HEK293 cells, confirmation, counter-screen for KCNK9 inhibitor project, cell-based, second counter screen, non-induced KCNK9-HEK293; AID 492997, 2010; shares compounds with KCNK9 block; actives 40% (n = 4,900); FluxOR thallium flux; inhibition, % at 10 µM;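 active means thallium signal drop beyond 5 SD of the untreated control mean, on both duplicate plates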;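 further: plate controls were buffer only IC0 wells for no effect and SID17386958 at its maximal inhibitory level for full effect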
* hit, by the source's call; i = inactive; x = no result shown.

SMILES	KCNQ1 inh	KCNK3 inh	KCNQ1 act	hERG protect	KCNK9 block	Kir21 inh	KCNK9 inh conf	Kir21 sel	KCNK9 uninduced
O=C(/C=C/c1ccco1)NC(=S)Nc1cccc(-c2nc3ccccc3s2)c1	i	i	i	-11	i	-0.39	i	i	i
CCCCCN=C(N)N/N=C/c1c[nH]c2ccc(OC)cc12	7*	i	i	-31	-11*	-9.4	66%*	64%*	i
CC1CC(C)CN(S(=O)(=O)c2ccc(NC(=O)C3COc4ccccc4O3)cc2)C1 (stereo unspecified)	i	i	i	-6	i	-0.25	i	i	i
COCc1c(C(=O)OCC(=O)c2c(N)n(CC(C)C)c(=O)n(C)c2=O)oc2ccccc12	i	i	i	-5	i	0.02	x	x	x
CCOc1ccc(C(=O)Nc2ccc(Cc3ccncc3)cc2)cc1Br	i	i	i	-4	i	1.2	i	i	i
CCOC(=O)C1CCN(C(=O)c2cc3c(C)cc(C)cc3[nH]2)CC1	i	i	i	-3	i	-1.6	x	x	x
N#C/C(=C\c1cn[nH]c1-c1ccc(Cl)cc1)C(=O)NC1CC1	i	i	i	-12	i	-0.12	x	x	x
CC(C)c1ccc(/C=C/C(=O)NC(=S)NN2CCOCC2)cc1	i	i	i	-9	i	-0.23	x	x	x
CC(C)(C)NS(=O)(=O)c1ccc(CCC(=O)N2CCCC2)cc1	i	i	i	-1	i	-0.75	x	x	x
Cc1ccccc1OCC(=O)OCC(=O)Nc1cc(S(=O)(=O)N2CCCCC2)ccc1Cl	i	i	i	-9	i	-0.61	x	x	x
C/C(=N/N1CCN(Cc2cccc3ccccc23)CC1)c1ccco1	i	i	i	-13	i	-0.41	i	i	i
Cc1ccc2c(c1)N(CCC(=O)NC1CCCCC1C)C(=O)CO2 (stereo unspecified)	i	i	i	-9	i	0.31	i	i	i
Cc1ccc(F)cc1NC(=O)COC(=O)C1CCN(c2ccc(C(F)(F)F)cn2)CC1	i	i	i	-6	i	1.6	x	x	x
Cc1cccc(OCCSc2nc3ccccc3n2CCC(=O)O)c1	i	i	i	-12	i	-0.67	x	x	x
